Activity calls are given as the source filed them. No cut-off for these calls is given here.
Legend:
[1] = biological target: T1, Histone-lysine N-methyltransferase EHMT2 (Homo sapiens, UniProt Q96KQ7); assay: Inhibition of HMT-G9a using S-adenosylmethionine and biotinylated H3 peptide after 1 hr
T1 sequence (Q96KQ7 whole entry): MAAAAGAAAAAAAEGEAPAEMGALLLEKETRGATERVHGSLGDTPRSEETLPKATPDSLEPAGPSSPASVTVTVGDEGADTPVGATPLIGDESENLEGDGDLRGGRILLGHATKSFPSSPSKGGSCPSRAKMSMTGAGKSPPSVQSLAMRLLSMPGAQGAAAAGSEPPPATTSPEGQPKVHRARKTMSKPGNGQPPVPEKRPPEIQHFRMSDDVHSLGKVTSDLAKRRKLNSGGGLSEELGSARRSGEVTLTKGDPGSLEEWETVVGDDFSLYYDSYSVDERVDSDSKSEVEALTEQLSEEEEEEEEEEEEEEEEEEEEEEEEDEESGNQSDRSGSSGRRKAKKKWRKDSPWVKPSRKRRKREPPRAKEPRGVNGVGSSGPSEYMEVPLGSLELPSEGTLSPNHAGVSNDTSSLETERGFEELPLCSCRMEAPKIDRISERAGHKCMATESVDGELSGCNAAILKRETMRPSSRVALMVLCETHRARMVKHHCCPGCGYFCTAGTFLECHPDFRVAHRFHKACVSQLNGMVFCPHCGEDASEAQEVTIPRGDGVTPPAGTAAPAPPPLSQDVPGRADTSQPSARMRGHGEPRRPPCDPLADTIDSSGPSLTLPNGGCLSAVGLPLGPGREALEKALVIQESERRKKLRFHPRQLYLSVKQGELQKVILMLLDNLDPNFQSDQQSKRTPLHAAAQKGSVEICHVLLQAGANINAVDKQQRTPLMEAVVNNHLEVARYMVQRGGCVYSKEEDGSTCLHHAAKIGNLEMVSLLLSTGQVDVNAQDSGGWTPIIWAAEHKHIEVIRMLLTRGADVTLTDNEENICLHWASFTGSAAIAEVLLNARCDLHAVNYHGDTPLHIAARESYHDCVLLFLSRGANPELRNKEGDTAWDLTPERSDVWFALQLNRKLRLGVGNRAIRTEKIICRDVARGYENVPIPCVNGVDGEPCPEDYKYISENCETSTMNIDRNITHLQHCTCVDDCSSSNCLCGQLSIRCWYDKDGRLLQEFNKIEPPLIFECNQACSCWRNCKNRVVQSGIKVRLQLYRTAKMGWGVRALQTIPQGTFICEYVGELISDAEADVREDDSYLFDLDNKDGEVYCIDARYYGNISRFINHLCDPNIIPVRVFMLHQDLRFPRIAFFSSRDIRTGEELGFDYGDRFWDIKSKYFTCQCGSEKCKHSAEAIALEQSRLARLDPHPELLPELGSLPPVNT
How it was run: (§1)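 GST-G9a (200 ng) or His-Set7/9 (931 ng) with BSA preincubated with compound (DMSO) in Tris-HCl pH 8.5 buffer with MgCl₂, KCl, 2-mercaptoethanol, sucrose, 1 h rt; then SAM (50 ng) and biotinylated H3 peptide (50 ng), 37 °C 2 h, boiled. Captured on streptavidin plate; G9a: anti-methylated-lysine antibody, Set7/9: anti-dimethyl-H3K4 antibody; HRP secondary, TMB, A650.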

[2] = biological target: T2, Histone-lysine N-methyltransferase SETD7 (Homo sapiens) (UniProt Q8WTS6); assay: Inhibition of HMT-set7/9 using S-adenosylmethionine and biotinylated H3 peptide at 100 uM after 1 hr; how it was run: as §1
T2 sequence (whole entry): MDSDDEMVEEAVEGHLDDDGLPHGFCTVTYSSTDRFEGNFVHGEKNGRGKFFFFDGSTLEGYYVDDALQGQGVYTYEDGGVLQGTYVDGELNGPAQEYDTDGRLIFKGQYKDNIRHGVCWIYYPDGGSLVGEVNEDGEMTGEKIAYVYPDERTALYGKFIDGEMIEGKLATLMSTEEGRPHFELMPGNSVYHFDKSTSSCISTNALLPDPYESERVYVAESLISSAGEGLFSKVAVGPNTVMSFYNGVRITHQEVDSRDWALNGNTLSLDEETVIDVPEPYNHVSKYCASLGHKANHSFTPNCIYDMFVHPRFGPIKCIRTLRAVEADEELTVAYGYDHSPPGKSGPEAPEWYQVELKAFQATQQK

P388 = assay: Cytotoxicity against mouse P388 cells after 96 hrs by MTT assay; type: functional, cell-based; conditions: P388, 96 h
How it was run: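 P388 cells grown in RPMI-1640 with 10% FBS, kanamycin and 2-hydroxyethyl disulfide at 37 °C, 5% CO2; seeded at 1 × 10⁴ cells/mL, test solution in RPMI-1640 added, 96 h incubation. MTT (1 mg/mL) added for 3 h, cells dissolved in DMSO after centrifugation; IC₅₀ determined.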

| Structure (SMILES) | IC50 [1] [nM] | inhibition [2] | IC50 (P388) [nM] |
| --- | --- | --- | --- |
| C=C1C(=O)N2[C@H]3C(=CC=C[C@@H]3O)C[C@@]2(SC)C(=O)N1C | > 100000 | inactive | 3400 |
| CN1C(=O)[C@]23Cc4ccccc4N2C(=O)[C@@]1(CO)SS3 | 55000 | inactive | 58 |
| CN1C(=O)[C@]23Cc4cccc(O)c4N2C(=O)[C@@]1(CO)SS3 | 2600 | inactive | 56 |
| CS[C@]1(CO)C(=O)N2[C@H]3C(=CC=C[C@@H]3O)C[C@@]2(SC)C(=O)N1C [BIS(DETHIO)BIS(METHYLTHIO)GLIOTOXIN] | > 100000 | inactive | 110 |
| CS[C@]1(CO)C(=O)N2c3c(O)cccc3C[C@@]2(SC)C(=O)N1C [DEHYDROBIS(METHYLTHIO)GLIOTOXIN] | 58000 | inactive | 110 |
| CN1C(=O)[C@]23CC4=CC=C[C@H](O)[C@H]4N2C(=O)[C@@]1(CO)SSSS3 [GLIOTOXIN G] | 2100 | inactive | 20 |
| CN1C(=O)[C@]23CC4=CC=C[C@H](O)[C@H]4N2C(=O)[C@@]1(CO)SS3 [GLIOTOXIN] | 6400 | inactive | 24 |

From ChEMBL document CHEMBL1949536, “Gliotoxin analogues from a marine-derived fungus, Penicillium sp., and their cytotoxic and histone methyltransferase inhibitory activities” (J Nat Prod, 2012)
